# Laboratory results: ChEMBL document CHEMBL4316592, “Synthesis of new derivatives of boehmeriasin A and their biological evaluation in liver cancer” (Eur J Med Chem, 2019)
# Activity calls are given as the source filed them. The rule behind the calls is not given here.
# What was measured:
# [1] = system: SNU-475; test: Cytotoxicity against human SNU475 cells after 72 hrs by SRB assay; type: functional, cell-based
# Summary of the method: (§1)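 SRB assay. Cells plated per well (HCT116 3000; Huh7, Hep3B, HepG2, MCF-7 2000; Mahlavu, FOCUS, SNU475 1000) and grown 24 h. Compounds came from 20 mM DMSO stocks and were tested in triplicate, 40 to 2,5 (or 2,5 to 0,03) per printed range, for 72 h. Cells fixed in 10% TCA, stained with 0.4% SRB, dye dissolved in 10 mM Tris, A515 read. IC50 derived after DMSO normalization.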
# [2] = system: HCT-116; test: Cytotoxicity against human HCT116 cells after 72 hrs by SRB assay; type: functional, cell-based; summary of the method: as §1
# [3] = system: HepG2; test: Cytotoxicity against human HepG2 cells after 72 hrs by SRB assay; type: functional, cell-based; details: hepg2; summary of the method: as §1
# [4] = system: MCF-12A; test: Cytotoxicity against human MCF12A cells after 72 hrs by SRB assay; type: cell-based
# [5] = system: MCF7; test: Cytotoxicity against human MCF7 cells after 72 hrs by SRB assay; type: functional, cell-based; summary of the method: as §1
# [6] = system: Mahlavu; test: Cytotoxicity against human Mahlavu cells after 72 hrs by SRB assay; type: functional, cell-based; summary of the method: as §1
# [7] = system: Huh-7; test: Cytotoxicity against human HuH7 cells after 72 hrs by SRB assay; type: functional, cell-based; summary of the method: as §1
# [8] = system: Hep 3B2; test: Cytotoxicity against human Hep3B cells after 72 hrs by SRB assay; type: functional, cell-based; summary of the method: as §1
# [9] = Cytotoxicity against human FOCUS cells after 72 hrs by SRB assay; type: functional, cell-based; summary of the method: as §1
# [10] = system: Huh-7; test: Induction of apoptosis in human HuH7 cells assessed as increase in cytochrome C levels by Hoechst staining-based assay; type: functional, cell-based
# Summary of the method: (§2)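 Cells were seeded on coverslips and treated after 24 h with compound at a single concentration for 72 h. Camptothecin was the positive control, with DMSO solvent control at matched volume. Cells were fixed in ice-cold methanol for 15 min, then given anti-cytochrome c (1:100 in 0.1% TBS-Tween) for 1 h and FITC secondary (1:200) for 1 h. Nuclei were counterstained and imaged by fluorescence microscopy.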
# [11] = system: Mahlavu; test: Induction of apoptosis in human Mahlavu cells assessed as increase in cytochrome C levels by Hoechst staining-based assay; type: functional, cell-based; summary of the method: as §2
# [12] = system: Huh-7; test: Induction of apoptosis in human HuH7 cells assessed as necrotic cells at 1 uM after 72 hrs by Annexin V-FITC/propidium iodide staining-based flow cytometric analysis (reference value: 0.43%); type: functional
# [13] = system: Mahlavu; test: Induction of apoptosis in human Mahlavu cells assessed as late apoptotic cells at 1 uM after 24 hrs by Annexin V-FITC/propidium iodide staining-based flow cytometric analysis (reference value: 1.28%); type: functional
# [14] = system: Mahlavu; test: Induction of apoptosis in human Mahlavu cells assessed as chromatin condensation at 1 uM by Hoechst staining-based assay; type: functional, cell-based
# [15] = system: Huh-7; test: Induction of apoptosis in human HuH7 cells assessed as viable cells at 1 uM after 48 hrs by Annexin V-FITC/propidium iodide staining-based flow cytometric analysis (reference value: 97.42%); type: functional; details: Huh-7, 48 h, read-out: Activity
# [16] = system: Mahlavu; test: Induction of apoptosis in human Mahlavu cells assessed as early apoptotic cells at 1 uM after 72 hrs by Annexin V-FITC/propidium iodide staining-based flow cytometric analysis (reference value: 0.24%); type: functional
# [17] = system: Huh-7; test: Induction of apoptosis in human HuH7 cells assessed as early apoptotic cells at 1 uM after 72 hrs by Annexin V-FITC/propidium iodide staining-based flow cytometric analysis (reference value: 0.03%); type: functional
# [18] = system: Mahlavu; test: Induction of apoptosis in human Mahlavu cells assessed as late apoptotic cells at 1 uM after 48 hrs by Annexin V-FITC/propidium iodide staining-based flow cytometric analysis (reference value: 1.45%); type: functional
# [19] = system: Huh-7; test: Induction of apoptosis in human HuH7 cells assessed as late apoptotic cells at 1 uM after 72 hrs by Annexin V-FITC/propidium iodide staining-based flow cytometric analysis (reference value: 2.34%); type: functional
# [20] = system: Huh-7; test: Induction of apoptosis in human HuH7 cells assessed as early apoptotic cells at 1 uM after 48 hrs by Annexin V-FITC/propidium iodide staining-based flow cytometric analysis (reference value: 0.02%); type: functional
# [21] = system: Huh-7; test: Induction of apoptosis in human HuH7 cells assessed as viable cells at 1 uM after 24 hrs by Annexin V-FITC/propidium iodide staining-based flow cytometric analysis (reference value: 97.30%); type: functional; details: Huh-7, 24 h, read-out: Activity
# [22] = system: Mahlavu; test: Induction of apoptosis in human Mahlavu cells assessed as viable cells at 1 uM after 48 hrs by Annexin V-FITC/propidium iodide staining-based flow cytometric analysis (reference value: 98.48%); type: functional; details: read-out: Activity
# [23] = system: Mahlavu; test: Induction of apoptosis in human Mahlavu cells assessed as necrotic cells at 1 uM after 48 hrs by Annexin V-FITC/propidium iodide staining-based flow cytometric analysis (reference value: 0.07%); type: functional
# [24] = system: Mahlavu; test: Induction of apoptosis in human Mahlavu cells assessed as viable cells at 1 uM after 72 hrs by Annexin V-FITC/propidium iodide staining-based flow cytometric analysis (reference value: 96.05%); type: functional; details: read-out: Activity
# [25] = system: Huh-7; test: Induction of apoptosis in human HuH7 cells assessed as late apoptotic cells at 1 uM after 48 hrs by Annexin V-FITC/propidium iodide staining-based flow cytometric analysis (reference value: 2.53%); type: functional
# [26] = system: Mahlavu; test: Induction of apoptosis in human Mahlavu cells assessed as early apoptotic cells at 1 uM after 48 hrs by Annexin V-FITC/propidium iodide staining-based flow cytometric analysis (reference value: 0%); type: functional
# [27] = system: MCF-10A; test: Cytotoxicity against human MCF10A cells after 72 hrs by SRB assay; type: cell-based
# [28] = system: Mahlavu; test: Induction of apoptosis in human Mahlavu cells assessed as necrotic cells at 1 uM after 24 hrs by Annexin V-FITC/propidium iodide staining-based flow cytometric analysis (reference value: 0.13%); type: functional
# [29] = system: Huh-7; test: Induction of apoptosis in human HuH7 cells assessed as viable cells at 1 uM after 72 hrs by Annexin V-FITC/propidium iodide staining-based flow cytometric analysis (reference value: 97.20%); type: functional; details: Huh-7, 72 h, read-out: Activity
# [30] = system: Huh-7; test: Induction of apoptosis in human HuH7 cells assessed as necrotic cells at 1 uM after 48 hrs by Annexin V-FITC/propidium iodide staining-based flow cytometric analysis (reference value: 0.02%); type: functional
# [31] = system: Mahlavu; test: Induction of apoptosis in human Mahlavu cells assessed as necrotic cells at 1 uM after 72 hrs by Annexin V-FITC/propidium iodide staining-based flow cytometric analysis (reference value: 0.22%); type: functional
# [32] = system: Mahlavu; test: Induction of apoptosis in human Mahlavu cells assessed as late apoptotic cells at 1 uM after 72 hrs by Annexin V-FITC/propidium iodide staining-based flow cytometric analysis (reference value: 3.48%); type: functional
# [33] = system: Huh-7; test: Induction of apoptosis in human HuH7 cells assessed as late apoptotic cells at 1 uM after 24 hrs by Annexin V-FITC/propidium iodide staining-based flow cytometric analysis (reference value: 2.51%); type: functional
# [34] = system: Huh-7; test: Induction of apoptosis in human HuH7 cells assessed as early apoptotic cells at 1 uM after 24 hrs by Annexin V-FITC/propidium iodide staining-based flow cytometric analysis (reference value: 0.17%); type: functional
# [35] = system: Mahlavu; test: Induction of apoptosis in human Mahlavu cells assessed as early apoptotic cells at 1 uM after 24 hrs by Annexin V-FITC/propidium iodide staining-based flow cytometric analysis (reference value: 0.09%); type: functional
# [36] = system: Huh-7; test: Induction of apoptosis in human HuH7 cells assessed as necrotic cells at 1 uM after 24 hrs by Annexin V-FITC/propidium iodide staining-based flow cytometric analysis (reference value: 0.03%); type: functional
# [37] = system: Mahlavu; test: Induction of apoptosis in human Mahlavu cells assessed as viable cells at 1 uM after 24 hrs by Annexin V-FITC/propidium iodide staining-based flow cytometric analysis (reference value: 98.51%); type: functional; details: read-out: Activity
# [38] = system: Mahlavu; test: Induction of apoptosis in human Mahlavu cells assessed as apoptotic body formation at 1 uM by Hoechst staining-based assay; type: functional, cell-based
# [39] = Homo sapiens, HCT-116, 72 h, read-out: IC50
# [40] = Homo sapiens, MCF7, 72 h, read-out: IC50
# [41] = Homo sapiens, Mahlavu, 72 h, read-out: IC50
# [42] = Homo sapiens, Huh-7, 72 h, read-out: IC50
# [43] = Homo sapiens, MCF-12A, 72 h, read-out: IC50
compound,measurement,setting,value
COc1ccc2cc(CN3CCCCC3C(=O)[O-])c3cc(OC)c(OC)cc3c2c1.[K+] (configuration not stated),IC50,[1]; snu-475,Not Active
same,IC50,[2]; hct-116,Not Active
same,IC50,[3],Not Active
same,IC50,[4]; mcf-12a,Non-Toxic
same,IC50,[5]; mcf7,Not Active
same,IC50,[6]; mahlavu,Not Active
same,IC50,[7]; huh-7,Not Active
same,IC50,[8]; hep 3b2,Not Active
same,IC50,[9],Not Active
COc1ccc2c3c(c4cc(OC)c(OC)cc4c2c1)CN1CCCCC1C3=O (configuration not stated),IC50,"[1]; Homo sapiens, SNU-475, 72 h, read-out: IC50",19.1 µM
same,IC50,[2]; [39],8.1 µM
same,IC50,[3],Not Active
same,IC50,[4]; mcf-12a,Non-Toxic
same,IC50,[5]; [40],7 µM
same,IC50,[6]; [41],35 µM
same,IC50,[7]; [42],12 µM
same,IC50,"[8]; Homo sapiens, Hep3B, 72 h, read-out: IC50",45 µM
same,IC50,"[9]; Homo sapiens, 72 h, read-out: IC50",5 µM
COc1ccc(/C=C(/C(=O)NCCCn2ccnc2)c2ccc(OC)c(OC)c2)cc1,IC50,[6]; mahlavu,Not Active
same,IC50,[7]; huh-7,Not Active
COc1ccc2cc(C(=O)NCCCn3ccnc3)c3cc(OC)c(OC)cc3c2c1,IC50,[6]; [41],54 µM
same,IC50,[7]; [42],19.2 µM
COc1ccc(/C=C(/CNCCCn2ccnc2)c2ccc(OC)c(OC)c2)cc1,IC50,[6]; [41],13.8 µM
same,IC50,[7]; [42],9.3 µM
COc1ccc2cc(CNCCCn3ccnc3)c3cc(OC)c(OC)cc3c2c1,IC50,[6]; mahlavu,Not Active
same,IC50,[7]; huh-7,Not Active
CC[C@@]1(O)C(=O)OCc2c1cc1n(c2=O)Cc2cc3ccccc3nc2-1,Activity,[10],Active
same,Activity,[11],Active
COc1ccc2c3c(c4cc(OC)c(OC)cc4c2c1)CN1CCCC[C@@H]1[C@@H]3O (racemic),Activity,[12],0.16%
same,Activity,[13],6.72%
same,Activity,[14],Active
same,viability at 1 µM,[15],93%
same,Activity,[16],0%
same,Activity,[17],0%
same,Activity,[18],29.29%
same,IC50,[2]; [39],0.007 µM
same,Activity,[19],16.83%
same,IC50,[4]; [43],0.1 µM
same,Activity,[20],0.07%
same,viability at 1 µM,[21],99.1%
same,viability at 1 µM,[22],70.2%
same,IC50,[5]; [40],0.021 µM
same,IC50,[6]; [41],> 0.05 µM
same,Activity,[23],0.54%
same,IC50,[7]; [42],0.017 µM
same,viability at 1 µM,[24],29.4%
same,Activity,[25],6.75%
same,Activity,[26],0%
same,IC50,[27],0.14 µM
same,Activity,[28],0.58%
same,viability at 1 µM,[29],83%
same,Activity,[30],0.21%
same,Activity,[31],1.59%
same,Activity,[32],69.05%
same,Activity,[33],0.82%
same,Activity,[34],0.05%
same,Activity,[35],0.03%
same,Activity,[36],0.02%
same,viability at 1 µM,[37],92.7%
same,Activity,[38],Active
COc1ccc2c3c(c4cc(OC)c(OC)cc4c2c1)CN1CCCC[C@@H]1[C@H]3O (racemic),Activity,[12],0.23%
same,Activity,[13],3.47%
same,Activity,[14],Active
same,viability at 1 µM,[15],96.4%
same,Activity,[16],0%
same,Activity,[17],0.05%
same,Activity,[18],5.9%
same,IC50,[2]; [39],0.043 µM
same,Activity,[19],4.69%
same,IC50,[4]; [43],> 0.05 µM
same,Activity,[20],0.07%
same,viability at 1 µM,[21],99.1%
same,viability at 1 µM,[22],93.8%
same,IC50,[5]; [40],0.016 µM
same,IC50,[6]; [41],> 0.05 µM
same,Activity,[23],0.32%
same,IC50,[7]; [42],0.306 µM
same,viability at 1 µM,[24],88.9%
same,Activity,[25],3.38%
same,Activity,[26],0%
same,IC50,[27],0.8 µM
same,Activity,[28],0.33%
same,viability at 1 µM,[29],95%
same,Activity,[30],0.13%
same,Activity,[31],0.61%
same,Activity,[32],10.53%
same,Activity,[33],0.81%
same,Activity,[34],0%
same,Activity,[35],0.02%
same,Activity,[36],0.07%
same,viability at 1 µM,[37],96.2%
same,Activity,[38],Active
